Source: ChEMBL document CHEMBL1142894, “Preparation of 5-aryl-3-alkylthio-l,2,4-triazoles and corresponding sulfones with antiinflammatory-analgesic activity” (Bioorg Med Chem, 2007)
Active and inactive are the calls of the source. The rule behind the calls is not given here.

Experiments:
Mus musculus [1] = test: Antiinflammatory activity against carrageenan-induced paw edema in Swiss albino mouse assessed as swelling thickness at 50 mg/kg, po after 90 mins; format: functional
Procedure, shortened: (§1)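 Oral dosing in 0.5% CMC; vehicle to controls. Then carrageenan (0.5 mg/25 ll, freshly suspended in 154 mM saline) injected into the right hind paw subplantar tissue; saline into the left paw. Right-left footpad thickness difference measured by dial gauge calliper every 90 min over 6 h. Inhibition % is relative to vehicle control. n = 6; mean ± SEM.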

Mus musculus [2] = test: Inhibition of carrageenan-induced paw edema in Swiss albino mouse at 200 mg/kg, po after 90 mins relative to control; format: functional; settings: 1.5 h; procedure, shortened: as §1
Mus musculus [3] = test: Acute toxicity in Swiss albino mouse assessed as lethal effect at 25 mg/kg/day, po after 72 hrs; format: organism-based; set-up: route oral; settings: in vivo
Procedure, shortened: (§2)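 Oral single dose suspended in 0.5% carboxymethylcellulose, given after a 24 h fast; food and water returned 1 h after dosing. Vehicle-only controls. Mice observed at 1 h, then once daily for 72 h, for toxic signs and mortality.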

Mus musculus [4] = test: Inhibition of carrageenan-induced paw edema in Swiss albino mouse at 50 mg/kg, po after 360 mins relative to control; format: functional; settings: 6 h
Procedure, shortened: (§3)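 Mice, n = 6 per group. Test agent given orally as a suspension in 0.5% sodium CMC in distilled water; controls received vehicle only. Afterwards, 0.5 mg/25 ll carrageenan in saline (154 mM NaCl) injected subplantar into the right hind paw, saline into the left. Right-minus-left footpad thickness measured by dial gauge caliper every 90 min for 6 h. Inhibition is relative to vehicle-control group means.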

Mus musculus [5] = test: Antiinflammatory activity against carrageenan-induced paw edema in Swiss albino mouse assessed as swelling thickness at 25 mg/kg, po after 270 mins; format: functional; procedure, shortened: as §1
Mus musculus [6] = test: Analgesic activity against p-benzoquinone-induced abdominal constriction in Swiss albino mouse assessed as number of writhings at 200 mg/kg, po; format: functional, Abdomen
Procedure, shortened: (§4)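 Test samples given orally in 0.5% CMC; vehicle to controls. 60 min later, 2.5% (v/v) p-benzoquinone in distilled water, 0.1 ml/10 g, given i.p. Mice housed singly; writhes counted for 15 min starting 5 min after injection. Activity is % change from vehicle controls. n = 6; mean ± SEM.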

Mus musculus [7] = test: Antiinflammatory activity against carrageenan-induced paw edema in Swiss albino mouse assessed as swelling thickness at 50 mg/kg, po after 180 mins; format: functional; procedure, shortened: as §1
Mus musculus [8] = test: Antiinflammatory activity against carrageenan-induced paw edema in Swiss albino mouse assessed as swelling thickness at 200 mg/kg, po after 180 mins; format: functional; procedure, shortened: as §1
Mus musculus [9] = test: Inhibition of carrageenan-induced paw edema in Swiss albino mouse at 100 mg/kg, po after 90 mins relative to control; format: functional; settings: 1.5 h; procedure, shortened: as §1
Mus musculus [10] = test: Inhibition of carrageenan-induced paw edema in Swiss albino mouse at 100 mg/kg, po after 180 mins relative to control; format: functional; settings: 3 h; procedure, shortened: as §1
Mus musculus [11] = test: Antiinflammatory activity against carrageenan-induced paw edema in Swiss albino mouse assessed as swelling thickness at 100 mg/kg, po after 360 mins; format: functional; procedure, shortened: as §1
Mus musculus [12] = test: Antiinflammatory activity against carrageenan-induced paw edema in Swiss albino mouse assessed as swelling thickness at 200 mg/kg, po after 90 mins; format: functional; procedure, shortened: as §1
Mus musculus [13] = test: Antiinflammatory activity against carrageenan-induced paw edema in Swiss albino mouse assessed as swelling thickness at 200 mg/kg, po after 270 mins; format: functional; procedure, shortened: as §1
Mus musculus [14] = test: Gastric-ulcerogenic effect in Swiss albino mouse assessed as lesions at 100 mg/kg, po; format: functional, organism-based; set-up: dose 100 mg/kg
Procedure, shortened: (§5)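 Mice killed under deep ether anesthesia 3 h after the writhing test; the oral dose in 0.5% CMC was the one used in that test. Stomachs removed, opened along the great curvature and examined under a dissecting microscope for lesions or bleeding. Reported as ratio of ulceration; n = 6.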

Mus musculus [15] = test: Acute toxicity in Swiss albino mouse assessed as lethal effect at 50 mg/kg/day, po after 72 hrs; format: organism-based; set-up: route oral; settings: in vivo; procedure, shortened: as §2
Mus musculus [16] = test: Gastric-ulcerogenic effect in Swiss albino mouse assessed as lesions at 50 mg/kg, po; format: functional, organism-based; set-up: dose 50 mg/kg; procedure, shortened: as §5
Mus musculus [17] = test: Inhibition of carrageenan-induced paw edema in Swiss albino mouse at 25 mg/kg, po after 270 mins relative to control; format: functional; settings: 4.5 h; procedure, shortened: as §1
Mus musculus [18] = test: Antiinflammatory activity against carrageenan-induced paw edema in Swiss albino mouse assessed as swelling thickness at 50 mg/kg, po after 360 mins; format: functional; procedure, shortened: as §1
Mus musculus [19] = test: Inhibition of p-benzoquinone-induced writhing in Swiss albino mouse at 25 mg/kg, po relative to control; format: functional
Procedure, shortened: (§6)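 Mice, n = 6 per group, dosed orally with a suspension in 0.5% sodium CMC. 60 min later, 0.1 ml/10 g of 2.5% […] p-benzoquinone in distilled water given ip. Abdominal writhes counted per animal for 15 min, starting 5 min after injection. Expressed as % change in mean writhing count versus vehicle controls.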

Mus musculus [20] = test: Gastric-ulcerogenic effect in Swiss albino mouse assessed as lesions at 25 mg/kg, po; format: functional, organism-based; set-up: dose 25 mg/kg; procedure, shortened: as §5
Mus musculus [21] = test: Inhibition of p-benzoquinone-induced writhing in Swiss albino mouse at 50 mg/kg, po relative to control; format: functional; procedure, shortened: as §6
Mus musculus [22] = test: Inhibition of p-benzoquinone-induced writhing in Swiss albino mouse at 200 mg/kg, po relative to control; format: functional; procedure, shortened: as §6
Mus musculus [23] = test: Antiinflammatory activity against carrageenan-induced paw edema in Swiss albino mouse assessed as swelling thickness at 100 mg/kg, po after 90 mins; format: functional; procedure, shortened: as §1
Mus musculus [24] = test: Antiinflammatory activity against carrageenan-induced paw edema in Swiss albino mouse assessed as swelling thickness at 100 mg/kg, po after 270 mins; format: functional; procedure, shortened: as §1
Mus musculus [25] = test: Inhibition of p-benzoquinone-induced writhing in Swiss albino mouse at 100 mg/kg, po relative to control; format: functional; procedure, shortened: as §6
Mus musculus [26] = test: Antiinflammatory activity against carrageenan-induced paw edema in Swiss albino mouse assessed as swelling thickness at 100 mg/kg, po after 180 mins; format: functional; procedure, shortened: as §1
Mus musculus [27] = test: Inhibition of carrageenan-induced paw edema in Swiss albino mouse at 25 mg/kg, po after 90 mins relative to control; format: functional; settings: 1.5 h; procedure, shortened: as §1
Mus musculus [28] = test: Inhibition of carrageenan-induced paw edema in Swiss albino mouse at 25 mg/kg, po after 360 mins relative to control; format: functional; settings: 6 h; procedure, shortened: as §1
Mus musculus [29] = test: Antiinflammatory activity in Swiss albino mouse assessed as inhibition of carrageenan-induced paw edema at 50 mg/kg, po; format: functional
Mus musculus [30] = test: Analgesic activity against p-benzoquinone-induced abdominal constriction in Swiss albino mouse assessed as number of writhings at 50 mg/kg, po; format: functional, Abdomen; procedure, shortened: as §4
Mus musculus [31] = test: Inhibition of carrageenan-induced paw edema in Swiss albino mouse at 200 mg/kg, po after 360 mins relative to control; format: functional; settings: 6 h; procedure, shortened: as §1
Mus musculus [32] = test: Inhibition of carrageenan-induced paw edema in Swiss albino mouse at 100 mg/kg, po after 360 mins relative to control; format: functional; settings: 6 h; procedure, shortened: as §1
Mus musculus [33] = test: Acute toxicity in Swiss albino mouse assessed as lethal effect at 100 mg/kg/day, po after 72 hrs; format: organism-based; set-up: route oral; settings: in vivo; procedure, shortened: as §2
Mus musculus [34] = test: Acute toxicity in Swiss albino mouse assessed as lethal effect at 200 mg/kg/day, po after 72 hrs; format: organism-based; set-up: route oral; settings: in vivo; procedure, shortened: as §2
Mus musculus [35] = test: Inhibition of carrageenan-induced paw edema in Swiss albino mouse at 50 mg/kg, po after 90 mins relative to control; format: functional; settings: 1.5 h; procedure, shortened: as §3
Mus musculus [36] = test: Inhibition of carrageenan-induced paw edema in Swiss albino mouse at 100 mg/kg, po after 270 mins relative to control; format: functional; settings: 4.5 h; procedure, shortened: as §1
Mus musculus [37] = test: Analgesic activity against p-benzoquinone-induced abdominal constriction in Swiss albino mouse assessed as number of writhings at 25 mg/kg, po; format: functional, Abdomen; procedure, shortened: as §4
Mus musculus [38] = test: Antiinflammatory activity against carrageenan-induced paw edema in Swiss albino mouse assessed as swelling thickness at 25 mg/kg, po after 360 mins; format: functional; procedure, shortened: as §1
Mus musculus [39] = test: Antiinflammatory activity against carrageenan-induced paw edema in Swiss albino mouse assessed as swelling thickness at 50 mg/kg, po after 270 mins; format: functional; procedure, shortened: as §1
Mus musculus [40] = test: Analgesic activity against p-benzoquinone-induced abdominal constriction in Swiss albino mouse assessed as number of writhings at 100 mg/kg, po; format: functional, Abdomen; procedure, shortened: as §4
Mus musculus [41] = test: Antiinflammatory activity against carrageenan-induced paw edema in Swiss albino mouse assessed as swelling thickness at 25 mg/kg, po after 90 mins; format: functional; procedure, shortened: as §1
Mus musculus [42] = test: Inhibition of carrageenan-induced paw edema in Swiss albino mouse at 25 mg/kg, po after 180 mins relative to control; format: functional; settings: 3 h; procedure, shortened: as §1
Mus musculus [43] = test: Inhibition of carrageenan-induced paw edema in Swiss albino mouse at 50 mg/kg, po after 270 mins relative to control; format: functional; settings: 4.5 h; procedure, shortened: as §3
Mus musculus [44] = test: Inhibition of carrageenan-induced paw edema in Swiss albino mouse at 200 mg/kg, po after 270 mins relative to control; format: functional; settings: 4.5 h; procedure, shortened: as §1
Mus musculus [45] = test: Inhibition of carrageenan-induced paw edema in Swiss albino mouse at 50 mg/kg, po after 180 mins relative to control; format: functional; settings: 3 h; procedure, shortened: as §1
Mus musculus [46] = test: Antiinflammatory activity against carrageenan-induced paw edema in Swiss albino mouse assessed as swelling thickness at 25 mg/kg, po after 180 mins; format: functional; procedure, shortened: as §1
Mus musculus [47] = test: Antiinflammatory activity against carrageenan-induced paw edema in Swiss albino mouse assessed as swelling thickness at 200 mg/kg, po after 360 mins; format: functional; procedure, shortened: as §1
Mus musculus [48] = test: Inhibition of carrageenan-induced paw edema in Swiss albino mouse at 200 mg/kg, po after 180 mins relative to control; format: functional; settings: 3 h; procedure, shortened: as §1

SMILES: CCS(=O)(=O)c1nc(-c2ccc(Cl)cc2)n[nH]1
- Activity (Mus musculus [1]): 35.4 10^-2mm
- inhibition in vivo at 200 mg/kg (Mus musculus [2]): 14.5%
- Activity (Mus musculus [3]): Non-toxic
- inhibition in vivo at 50 mg/kg (Mus musculus [4]): 45.3%
- Activity (Mus musculus [5]): 57.9 10^-2mm
- Activity (Mus musculus [6]): 44.1
- Activity (Mus musculus [7]): 36.1 10^-2mm
- Activity (Mus musculus [8]): 48.9 10^-2mm
- inhibition in vivo at 100 mg/kg (Mus musculus [9]): 39.3%
- inhibition in vivo at 100 mg/kg (Mus musculus [10]): 39.8%
- Activity (Mus musculus [11]): 35.3 10^-2mm
- Activity (Mus musculus [12]): 45.5 10^-2mm
- Activity (Mus musculus [13]): 55.4 10^-2mm
- Activity (Mus musculus [14]): Active
- Activity (Mus musculus [15]): Non-toxic
- Activity (Mus musculus [16]): Active
- inhibition in vivo at 25 mg/kg (Mus musculus [17]): 10.6%
- Activity (Mus musculus [18]): 39.4 10^-2mm
- inhibition in vivo at 25 mg/kg (Mus musculus [19]): 26.5%
- Activity (Mus musculus [20]): Active
- inhibition in vivo at 50 mg/kg (Mus musculus [21]): 59.5%
- inhibition in vivo at 200 mg/kg (Mus musculus [22]): 18.5%
- Activity (Mus musculus [23]): 27.2 10^-2mm
- Activity (Mus musculus [24]): 34.5 10^-2mm
- inhibition in vivo at 100 mg/kg (Mus musculus [25]): 56.9%
- Activity (Mus musculus [26]): 31 10^-2mm
- inhibition in vivo at 25 mg/kg (Mus musculus [27]): 13.9%
- inhibition in vivo at 25 mg/kg (Mus musculus [28]): 15%
- inhibition in vivo at 50 mg/kg (Mus musculus [29]): 40.2%
- Activity (Mus musculus [30]): 20.8
- inhibition in vivo at 200 mg/kg (Mus musculus [31]): 18.9%
- inhibition in vivo at 100 mg/kg (Mus musculus [32]): 48.7%
- Activity (Mus musculus [33]): Non-toxic
- Activity (Mus musculus [34]): Non-toxic
- inhibition in vivo at 50 mg/kg (Mus musculus [35]): 33.5%
- inhibition in vivo at 100 mg/kg (Mus musculus [36]): 41.3%
- Activity (Mus musculus [37]): 37.8
- Activity (Mus musculus [38]): 61.2 10^-2mm
- Activity (Mus musculus [39]): 37.2 10^-2mm
- Activity (Mus musculus [40]): 20.4
- Activity (Mus musculus [41]): 45.8 10^-2mm
- inhibition in vivo at 25 mg/kg (Mus musculus [42]): 16.5%
- inhibition in vivo at 50 mg/kg (Mus musculus [43]): 42.6%
- inhibition in vivo at 200 mg/kg (Mus musculus [44]): 14.5%
- inhibition in vivo at 50 mg/kg (Mus musculus [45]): 39.2%
- Activity (Mus musculus [46]): 49.6 10^-2mm
- Activity (Mus musculus [47]): 58.4 10^-2mm
- inhibition in vivo at 200 mg/kg (Mus musculus [48]): 17.7%
